According to publication PMC7115590 (European Journal of Medicinal Chemistry, 2012):

Tests used:
[1] = test system: HBsAg (hepatitis B surface antigen) secretion; experiment: Inhibition of HBsAg secretion in HepG 2.2.15 cells; format: cell-based; settings: Hepatitis B virus, HepG2.2.15, read-out: HBsAg IC50
HBV DNA replication = experiment: Inhibition of HBV DNA replication in HepG 2.2.15 cells; format: cell-based; settings: Hepatitis B virus, HepG2.2.15, read-out: DNA replication IC50
Cytotoxicity = format: cell-based; settings: human, HepG 2.2.15 cells
Kunming mice = experiment: Acute toxicity in mice, single oral dose, 14 days observation; format: in vivo; settings: for No. of dead, 1–7 day / No. of dead, 8–14 day / Total death / mortality: 10 mice; for Body weight, 0 day: group average
Outline: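 Male and female Kunming mice (21 ± 2 g) were randomised into 4 groups of 10 (5 male + 5 female). Each group received one oral dose of test compound at 0, 50, 250 or 1250 mg/kg; the 0 group got the same volume of physiological saline. Mice had free food and water at 25 ± 1 °C on a 12-h light/dark cycle. Survival and body weight were recorded up to 14 days.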

With CC(=O)[C@]1(O)CC[C@@]2(O)[C@]1(C)[C@H](OC(=O)/C=C(\C)C(C)C)C[C@@H]1[C@@]3(C)CC[C@H](O)CC3=CC[C@]12O [Compound 1, caudatin] the IC50 [1] was 143 µM, the IC50 (HBV DNA replication) was 40.6 µM and the CC50 (Cytotoxicity) was 245 µM.

For COc1cc(/C=C/C(=O)O[C@H]2CC[C@@]3(C)C(=CC[C@]4(O)[C@@H]3C[C@@H](OC(=O)/C=C(\C)C(C)C)[C@@]3(C)[C@]4(O)CC[C@@]3(O)C(C)=O)C2)cc(OC)c1OC [Compound 18, 3-O-(3,4,5-Trimethoxy)cinnamoyl caudatin], the “No. of dead, 1–7 day” value (Kunming mice; 50 mg/kg oral) was 0, the “No. of dead, 8–14 day” value (Kunming mice; 50 mg/kg oral) was 0 and the Total death (Kunming mice; 50 mg/kg oral) was 0/0. For the same compound, the mortality (Kunming mice; 50 mg/kg oral) was 0/0, the “Body weight, 0 day” value (Kunming mice; 50 mg/kg oral) was 22.4 g and the “No. of dead, 1–7 day” value (Kunming mice; 250 mg/kg oral) was 0. The “No. of dead, 8–14 day” value (Kunming mice; 250 mg/kg oral) was 0, the Total death (Kunming mice; 250 mg/kg oral) was 0/0 and the mortality (Kunming mice; 250 mg/kg oral) was 0/0. The “Body weight, 0 day” value (Kunming mice; 250 mg/kg oral) was 22.3 g, the “No. of dead, 1–7 day” value (Kunming mice; 1250 mg/kg oral) was 0 and the “No. of dead, 8–14 day” value (Kunming mice; 1250 mg/kg oral) was 0. For the same compound, the Total death (Kunming mice; 1250 mg/kg oral) was 0/0, the mortality (Kunming mice; 1250 mg/kg oral) was 0/0 and the “Body weight, 0 day” value (Kunming mice; 1250 mg/kg oral) was 22.6 g. The “survival and abnormality of mice up to 14 days post administration” value (Kunming mice; single oral dose at 50, 250 and 1250 mg/kg, Kunming mice of both genders) was “no dies and abnormality were observed”.
